Results reported in the RNAGym collection of RNA variant scans (doi:10.1126/science.aae0568).
Variants at the floor of the assay were thinned out.

B1: tRNA (parent)
chain: GUUCCGUUGGCGUAAUGGUAACGCGUCUCCCUCCUAAGGAGAAGACUGCGGGUUCGAGUCCCGUACGGAACG

Variants of: B1
Assay: yeast fitness relative to wild type (ratio to wild type); higher = fitter; tRNA-Arg(CCU), competitive growth, 37 C, YPD
Method in brief: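 Start and end populations of a pooled competition were compared by 100-nucleotide paired-end sequencing of gene amplicons. The Saccharomyces cerevisiae strains carried tRNA-Arg(CCU) gene variants at the native genomic locus, synthesised with a 3% per-site mutation rate at 69 sites, and competed in YPD at 37°C for 24 hours in six parallel replicates. Darwinian fitness relative to wild type was based on the change in genotype frequencies. Genotypes required ≥ 100 starting reads, and estimates < 0.5 were set to 0.5.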

Row | Variant | yeast fitness
1 | A14C A21U A42C G58C U64A A69C | ≤ 0.5
2 | A14C A40G A57G | 0.539
3 | A14C C61U A65C | ≤ 0.5
4 | A14C A57C G68C | ≤ 0.5
5 | A14C C66G G68C | ≤ 0.5
6 | A14C G25A C29G A45U C62A A70C | ≤ 0.5
7 | A14C A37G C49G | ≤ 0.5
8 | A14C C22A C55G | ≤ 0.5
9 | A14C C31U A40U A57G | 0.53
10 | A14C C60A A65U | ≤ 0.5
11 | A14C C27G C46G A57C A70C | ≤ 0.5
12 | U13G C49A C55U C60U C61U | ≤ 0.5
13 | U13G C55G C60A | ≤ 0.5
14 | A14C A20U C60G | 0.571
15 | U13G C27G | 0.537
16 | A14C A20U G25C A43C | ≤ 0.5
17 | A14C C27G C61U A70G | 0.538
18 | A14C C22U U64C A70G | ≤ 0.5
19 | U13G C31U U35A A57C | 0.61
20 | U13G U47A G68A | 0.737
21 | A14C C30G A37G A45G G50A U59C G67C | ≤ 0.5
22 | A14C G17U C22U C34U | ≤ 0.5
23 | A14C C30G C46U G48A U54G | ≤ 0.5
24 | A14C C24A G52A U53A | ≤ 0.5

Row | Variant | yeast fitness
25 | A14C C34G | 0.577
26 | A14C C34U | ≤ 0.5
27 | A14C G25C G48A A69U | 0.553
28 | A14C A45U C62A | ≤ 0.5
29 | A14C A20U C30A C31A G52A G68U | 0.551
30 | A14C A40G A42U | ≤ 0.5
31 | U13G C27A G52C C55A C62G | 0.601
32 | A14C C22U C55U C61G C62G | ≤ 0.5
33 | A14C A20U C27G U53C | ≤ 0.5
34 | A14C C27G C33A A45U G67U | ≤ 0.5
35 | A14C C30U G41C | 0.589
36 | A14C A15G G23C A57C | ≤ 0.5
37 | A14C G63C | 0.535
38 | A14C G63A | 0.803
39 | U13G C24A A45G C55G | 0.622
40 | A14C A43G U64A | ≤ 0.5
41 | U13G C24G | 0.539
42 | U13G C24A | 0.602
43 | A14C A21U C22U A37G G44A A45C C46A C55U U59G | 0.608
44 | A14C C29U G52A C55G | ≤ 0.5
45 | A14C C34U G39C A70U | ≤ 0.5
46 | A14C G18A A42G G44A C66G | ≤ 0.5
47 | A14C C27A C31A G63A | ≤ 0.5
48 | A14C C61U A70C | ≤ 0.5

Row | Variant | yeast fitness
49 | U13G G58A | 1.08
50 | U13G G58C | 0.969
51 | A14C A20U C27G U59C C61A | ≤ 0.5
52 | A14C C61A | 0.604
53 | A14C C61U | 0.626
54 | A14C G18A C22G A57U | ≤ 0.5
55 | A14C C33A A37U C62G | ≤ 0.5
56 | A14C A20C C34U G44C G50C C62U | ≤ 0.5
57 | A14C C27A A37G G51C | 0.615
58 | A14C C31A | 0.669
59 | A14C C31G | 0.502
60 | A14C G18A G50A G63C | ≤ 0.5
61 | A14C A21C C24U A36U A43U A65C C66U | ≤ 0.5
62 | A14C C27G C46G A57G A65G | ≤ 0.5
63 | U13G C46U | 0.895
64 | A14C C22G G25A C31U G58A | ≤ 0.5
65 | A14C G18A C31G C33U A37C A65U | ≤ 0.5
66 | A14C G51A A69U A70G | ≤ 0.5
67 | A14C G52C C55G | 0.546
68 | A14C G25A A36C G44A | 0.571
69 | A14C C22G G52C | ≤ 0.5
70 | A14C A36C A69U | 0.905
71 | U13G C49A G52C | ≤ 0.5
72 | U13G C31A A57U | ≤ 0.5

Row | Variant | yeast fitness
73 | A14C G58A C61A C62G | ≤ 0.5
74 | A14C C24G U26A A36G A40U A43U | ≤ 0.5
75 | A14C A20G C22U C30U | ≤ 0.5
76 | U13G U47A | 0.976
77 | A14C A20U C31U G38C | ≤ 0.5
78 | A14C C22U C34U | 0.79
79 | A14C G25C U32A A43C G63A A69C | ≤ 0.5
80 | A14C G25C U47A | 0.608
81 | U13G C49G G50C C60G C62A | ≤ 0.5
82 | A14C C49G G63A | 0.593
83 | A14C C49G G63C | 0.592
84 | A14C C27U C31U C33A C55U | ≤ 0.5
85 | A14C G25A C33G A36U A45G G52C A70C | 0.556
86 | A14C A42G G68C | ≤ 0.5
87 | A14C C46U G50C C61A A70C | ≤ 0.5
88 | A14C G18A G44A C66G | 0.56
89 | A14C C30G G68U | 0.567
90 | A14C C49G U54C G63A | ≤ 0.5
91 | A14C G56A | 0.762
92 | A14C C66G | 0.558
93 | A14C C66U | 0.657
94 | A14C C66A | 0.722
95 | A14C A45U G48A A69U | ≤ 0.5
96 | A14C C27G U28G | ≤ 0.5

Row | Variant | yeast fitness
97 | A14C C62U A69C | ≤ 0.5
98 | A14C C31G C62A G67U | ≤ 0.5
99 | A14C G18A C29G A42C | ≤ 0.5
100 | U13G C49U | 0.693
101 | A14C G41A | 0.553
102 | A14C C24G A45C U59C C61U | ≤ 0.5
103 | A14C G17C A21G U32A C34U | ≤ 0.5
104 | A14C G23C A36U A70U | ≤ 0.5
105 | A14C C31U A70G | 0.612
106 | U13G G67C | 0.777
107 | A14C A57G | 0.748
108 | A14C A57U | 0.52
109 | A14C G58C G67A | ≤ 0.5
110 | A14C G39C | 0.575
111 | A14C A45G G68C | ≤ 0.5
112 | U13G C33U | 0.671
113 | U13G C33G | 0.51
114 | A14C C27U C46U G52C | ≤ 0.5
115 | A14C A45U G48A | ≤ 0.5
116 | U13G U16C C55A | ≤ 0.5
117 | A14C A20U A69U | 0.532
118 | A14C A20U A69C | ≤ 0.5
119 | U13G G68C | 0.584
120 | A14C C27G C30G G38C | ≤ 0.5

Row | Variant | yeast fitness
121 | A14C A20C C30A C34G C66A | ≤ 0.5
122 | A14C C60A A70U | ≤ 0.5
123 | U13G C29U C31U U35A A57C | ≤ 0.5
124 | A14C A15U A40C G48A | ≤ 0.5
125 | A14C G25C G48A G50A | ≤ 0.5
126 | A14C C34A G38C | ≤ 0.5
127 | A14C C22G G63C | ≤ 0.5
128 | A14C C24G | 0.579
129 | A14C C22U G41A C61U C66U | ≤ 0.5
130 | A14C A15G C46G A69G | ≤ 0.5
131 | A14C A20U C33U | ≤ 0.5
132 | A14C C30A A40U | ≤ 0.5
133 | A14C C46G | 0.953
134 | A14C A45G C49U | 0.549
135 | A14C G18A G48A | ≤ 0.5
136 | A14C C27U A43U | ≤ 0.5
137 | A14C C27U A43C | ≤ 0.5
138 | A14C C30U G68C | ≤ 0.5
139 | U13G G44C | 0.774
140 | A14C C24U U35C | ≤ 0.5
141 | A14C C33G | 0.726
142 | A14C A21G C29A C34U A69U | 0.638
143 | A14C A43U | 0.731
144 | A14C A43G | 0.628

Row | Variant | yeast fitness
145 | A14C A40G C49U G58A | ≤ 0.5
146 | U13G U19A C27U C29U | ≤ 0.5
147 | U13G G25A A69U | 0.798
148 | A14C A20C A42G G44A | 0.633
149 | A14C G44A C66U | ≤ 0.5
150 | U13G U28A C55G C66A | 0.63
151 | U13G U35G A40G C66U | 0.526
152 | A14C A15G G17C A45C | ≤ 0.5
153 | A14C C27A U54A A69G | 0.647
154 | A14C G18A G44A U59C C66G | ≤ 0.5
155 | U13G G48A A65U | 0.654
156 | A14C A40C | 0.6
157 | U13G G48A C62G A69U | 0.599
158 | A14C A40U G56C G67U | ≤ 0.5
159 | U13G G44A C46U A69C | 0.646
160 | A14C A20C U32C | ≤ 0.5
161 | A14C A15U C33A A37G | 0.596
162 | A14C A21G G25A C33U C61A A69U | ≤ 0.5
163 | U13G C29A | 0.571
164 | U13G C29U | 0.769
165 | U13G C31A C66U | 0.814
166 | A14C C31U G50A C55G C62A | ≤ 0.5
167 | A14C G18C G41C | 0.662
